Among the data in ChEMBL document CHEMBL1153963, “Phenanthrene-based tylophorine-1 (PBT-1) inhibits lung cancer cell growth through the Akt and NF-kappaB pathways” (J Med Chem, 2009) are Activity values, retold here.

Molecules are shown by their SMILES. Calls of active or inactive are those of the source. The calls are words filed in the database; no cut-off is given here.

Test [1] relates to CL1-0. The test is described as follows: Induction of cyclin B1 protein accumulation in human CL1-0 cells at 0.5 ug/mL after 24 hrs by Western blot. Type of test: functional, cell-based. Summed up:
(§1)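 CL1-0 cells exposed to rising concentrations for 24 h, or to 0.5 µg/mL over a time course; 50 µg lysate resolved by 10% SDS-PAGE, blotted, probed with cyclin/CDK-inhibitor antibodies in TBS-Tween/5% milk, HRP secondary, chemiluminescent film detection.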

The subject of test [2] is CL1-0. Nature of the test: Effect on cyclin A protein expression in human CL1-0 cells at 0.5 ug/mL after 24 hrs by Western blot. Type of test: functional, cell-based. Summed up: as §1
Test [3] is described as follows: Cell cycle arrest in human CL1-0 cells assessed as accumulation at S phase after 16 hrs by flow cytometry. Type of test: functional, cell-based. Summed up:
(§2)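 CL1-0 cells seeded at 2×10^5 per 60 mm dish, incubated 24 h, then exposed to various drug concentrations for 2, 6, 12, 16 or 24 h. Harvested cells fixed in cold 70% ethanol at 4 °C for 16 h, treated with RNase A (20 µg/mL, 37 °C, 30 min), stained with propidium iodide (50 µg/mL, 4 °C, 30 min), analysed at once by flow cytometry for phase distribution.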
For orientation: Flow cytometry measures light scatter and fluorescence of single cells or particles in a stream.

Test [4] is described as follows: Cell cycle arrest in human CL1-0 cells assessed as accumulation at G0/G1 phase after 12 hrs by flow cytometry. Type of test: functional, cell-based. The method in brief: as §2
Test [5] has as its system CL1-0. The test is described as follows: Decrease in RelA protein level in TNF-alpha-stimulated human CL1-0 cells by Western blot. Type of test: functional, cell-based. Summed up:
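CL1-0 cells serum-starved overnight, pretreated with various drug concentrations, then stimulated with TNF-α for 4 h. Lysates (50 µg) resolved by 10% SDS-PAGE, blotted, probed with specific antibodies in TBS pH 7.5/0.05% Tween 20/5% milk, HRP secondaries, chemiluminescent film detection; a representative blot shown.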
In general terms: Immunoblotting shows a protein as a band on a membrane.

The nature of test [6]: Cell cycle arrest in human CL1-0 cells assessed as accumulation at G0/G1 phase after 6 hrs by flow cytometry. It is filed as functional, cell-based. Summed up:
as §2

The subject of test [7] is A549. The test is described as follows: Decrease in NF-kappaB1 binding affinity to NF-kappaB response element on COX2 promoter in human A549 cells by chromatin immunoprecipitation assay. Type of test: functional, cell-based. Summed up:
(§3)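 A549 cells, untreated or treated with drug plus TNF-α for 4 h, cross-linked with 1% formaldehyde (quenched with 0.125 M glycine), lysed, sonicated 12 W for 45 s, immunoprecipitated overnight at 4 °C with anti-RelA, anti-p50 or anti-RelB, collected on protein A/G beads. Cross-links reversed at 65 °C overnight; COX-2 promoter (nt -359 to +106) PCR-amplified 35 cycles, 2% agarose gel, input chromatin as control.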

The subject of test [8] is A549. The test is described as follows: Decrease in RelA binding affinity to NF-kappaB response element on COX2 promoter in human A549 cells by chromatin immunoprecipitation assay. It is filed as functional, cell-based. The method in brief:
as §3

Test [9] in a line: Cell cycle arrest in human CL1-0 cells assessed as accumulation at G2/M phase after 6 hrs by flow cytometry. It is filed as functional, cell-based. Summed up:
as §2

Test [10] can be described thus: Cell cycle arrest in human CL1-0 cells assessed as accumulation at G0/G1 phase after 2 hrs by flow cytometry. Type of test: functional, cell-based. Summed up: as §2
Test [11] deals with CL1-0. The test is described as follows: Induction of apoptosis in human CL1-0 cells assessed as PARP1 cleavage by Western blot. Type of test: functional, cell-based.
Test [12] has as its system A549. Nature of the test: Decrease in […] binding affinity to NF-kappaB response element on COX2 promoter in human A549 cells at >0.25 ug/mL by chromatin immunoprecipitation assay. Type of test: functional, cell-based. Summed up: as §3
Test [13] relates to CL1-0. The test is described as follows: Effect on cyclin E protein expression in human CL1-0 cells at 0.5 ug/mL after 24 hrs by Western blot. Type of test: functional, cell-based. Summed up: as §1
Test [14] deals with CL1-0. Nature of the test: Induction of cyclin D1 protein accumulation in human CL1-0 cells at 0.5 ug/mL after 24 hrs by Western blot. It is filed as functional, cell-based. The method in brief:
as §1

A short description of test [15]: Cell cycle arrest in human CL1-0 cells assessed as accumulation at G2/M phase after 12 hrs by flow cytometry. Type of test: functional, cell-based. The method in brief: as §2
Test [16] has as its target T1, Inhibitor of nuclear factor kappa-B kinase subunit alpha (Homo sapiens) (UniProt O15111).
T1 sequence (whole entry): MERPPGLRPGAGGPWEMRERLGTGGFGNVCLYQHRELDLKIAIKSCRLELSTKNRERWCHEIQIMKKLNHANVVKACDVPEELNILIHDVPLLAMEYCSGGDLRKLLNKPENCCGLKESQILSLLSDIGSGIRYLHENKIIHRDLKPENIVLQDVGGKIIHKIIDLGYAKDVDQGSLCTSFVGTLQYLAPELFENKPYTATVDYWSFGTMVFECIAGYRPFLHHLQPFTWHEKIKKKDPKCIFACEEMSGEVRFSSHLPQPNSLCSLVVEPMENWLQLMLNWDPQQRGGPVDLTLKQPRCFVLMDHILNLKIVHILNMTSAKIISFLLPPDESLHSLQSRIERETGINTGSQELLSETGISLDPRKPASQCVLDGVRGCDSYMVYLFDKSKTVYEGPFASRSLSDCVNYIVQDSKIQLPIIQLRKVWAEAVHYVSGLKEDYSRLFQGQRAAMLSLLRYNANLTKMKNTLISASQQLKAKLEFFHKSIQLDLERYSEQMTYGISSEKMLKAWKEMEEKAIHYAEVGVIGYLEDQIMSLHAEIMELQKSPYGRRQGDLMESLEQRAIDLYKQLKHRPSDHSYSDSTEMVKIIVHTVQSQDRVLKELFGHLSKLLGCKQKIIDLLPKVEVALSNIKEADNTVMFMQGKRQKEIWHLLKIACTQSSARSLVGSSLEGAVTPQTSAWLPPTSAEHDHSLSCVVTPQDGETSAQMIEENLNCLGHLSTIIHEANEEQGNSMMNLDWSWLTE
Nature of the test: Increase in IKKalpha activity in TNF-alpha-stimulated human CL1-0 cells by Western blot. Type of test: cell-based. Summed up:
(§4)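 CL1-0 (and A549) cells serum-starved overnight, pretreated at various concentrations, then TNF-α stimulated for 4 h; extracts immunoblotted for p-Akt, Akt, IKKα, p-IKKα/β; representative blot shown.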

Test [17] in a line: Cell cycle arrest in human CL1-0 cells assessed as accumulation at S phase after 6 hrs by flow cytometry. Type of test: functional, cell-based. Summed up:
as §2

Test [18] addresses RAC-alpha serine/threonine-protein kinase (Homo sapiens) (UniProt P31749). The test is described as follows: Inhibition of TNF-alpha-induced AKT activation in human CL1-0 cells by Western blot. Type of test: cell-based. Summed up:
as §4

The test system of test [19] is CL1-0. The test is described as follows: Effect on p21 protein expression in human CL1-0 cells at 0.5 ug/mL after 24 hrs by Western blot. It is filed as functional, cell-based. The method in brief: as §1
Test [20] in a line: Cell cycle arrest in human CL1-0 cells assessed as accumulation at S phase after 12 hrs by flow cytometry. It is filed as functional, cell-based. Summed up: as §2

Sequence of RAC-alpha serine/threonine-protein kinase (Homo sapiens) (P31749 whole entry): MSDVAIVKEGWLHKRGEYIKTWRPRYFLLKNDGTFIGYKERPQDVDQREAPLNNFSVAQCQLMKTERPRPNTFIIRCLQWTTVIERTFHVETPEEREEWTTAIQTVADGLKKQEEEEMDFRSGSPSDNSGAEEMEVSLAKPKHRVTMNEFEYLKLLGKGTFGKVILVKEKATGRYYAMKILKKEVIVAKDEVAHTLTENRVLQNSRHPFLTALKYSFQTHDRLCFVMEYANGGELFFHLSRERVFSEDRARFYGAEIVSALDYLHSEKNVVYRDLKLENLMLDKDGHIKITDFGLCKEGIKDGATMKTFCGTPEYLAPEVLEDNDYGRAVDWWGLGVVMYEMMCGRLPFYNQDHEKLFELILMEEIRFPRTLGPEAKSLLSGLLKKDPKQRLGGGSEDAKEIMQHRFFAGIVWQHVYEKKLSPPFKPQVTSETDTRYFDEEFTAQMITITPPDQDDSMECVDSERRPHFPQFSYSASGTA

For `COc1ccc2c(CN3CCC(CO)CC3)cc3cc4c(cc3c2c1)OCO4`, the outcome in [1], in test [5], in test [7], in test [8], in test [11] and in [12] was Active. For the same molecule, the result in [14], in test [16] and in test [18] was Active. The result in test [2], in test [13] and in test [19] was inactive. The Activity in test [3] was found to be 34.1%; in test [4] it was 41.7%; in [6] it was 52.5%; in test [9], 24.3%; in test [10] it was 53.7%; in [15], 27%. Moreover, the Activity came to 15.8% in test [17] and 23.9% in test [20].
